Results: ChEMBL document CHEMBL4354804, “Discovery of a New Isoxazole-3-hydroxamate-Based Histone Deacetylase 6 Inhibitor SS-208 with Antitumor Activity in Syngeneic Melanoma Mouse Models” (J Med Chem, 2019)
Activity calls are given as the source filed them. The rule behind the calls is not given here.

How the values were obtained:
[1] = target: T1, Protein deacetylase HDAC6 (Mus musculus) (UniProt Q9Z2V5); test: Inhibition of HDAC6 in mouse SM1 cells assessed as reduction in IL-6 stimulated PDL1 overexpression at 5 uM pretreated for 1 hr followed by IL-6 stimulation for overnight by western blot analysis; assay type: cell-based
T1 sequence (whole entry): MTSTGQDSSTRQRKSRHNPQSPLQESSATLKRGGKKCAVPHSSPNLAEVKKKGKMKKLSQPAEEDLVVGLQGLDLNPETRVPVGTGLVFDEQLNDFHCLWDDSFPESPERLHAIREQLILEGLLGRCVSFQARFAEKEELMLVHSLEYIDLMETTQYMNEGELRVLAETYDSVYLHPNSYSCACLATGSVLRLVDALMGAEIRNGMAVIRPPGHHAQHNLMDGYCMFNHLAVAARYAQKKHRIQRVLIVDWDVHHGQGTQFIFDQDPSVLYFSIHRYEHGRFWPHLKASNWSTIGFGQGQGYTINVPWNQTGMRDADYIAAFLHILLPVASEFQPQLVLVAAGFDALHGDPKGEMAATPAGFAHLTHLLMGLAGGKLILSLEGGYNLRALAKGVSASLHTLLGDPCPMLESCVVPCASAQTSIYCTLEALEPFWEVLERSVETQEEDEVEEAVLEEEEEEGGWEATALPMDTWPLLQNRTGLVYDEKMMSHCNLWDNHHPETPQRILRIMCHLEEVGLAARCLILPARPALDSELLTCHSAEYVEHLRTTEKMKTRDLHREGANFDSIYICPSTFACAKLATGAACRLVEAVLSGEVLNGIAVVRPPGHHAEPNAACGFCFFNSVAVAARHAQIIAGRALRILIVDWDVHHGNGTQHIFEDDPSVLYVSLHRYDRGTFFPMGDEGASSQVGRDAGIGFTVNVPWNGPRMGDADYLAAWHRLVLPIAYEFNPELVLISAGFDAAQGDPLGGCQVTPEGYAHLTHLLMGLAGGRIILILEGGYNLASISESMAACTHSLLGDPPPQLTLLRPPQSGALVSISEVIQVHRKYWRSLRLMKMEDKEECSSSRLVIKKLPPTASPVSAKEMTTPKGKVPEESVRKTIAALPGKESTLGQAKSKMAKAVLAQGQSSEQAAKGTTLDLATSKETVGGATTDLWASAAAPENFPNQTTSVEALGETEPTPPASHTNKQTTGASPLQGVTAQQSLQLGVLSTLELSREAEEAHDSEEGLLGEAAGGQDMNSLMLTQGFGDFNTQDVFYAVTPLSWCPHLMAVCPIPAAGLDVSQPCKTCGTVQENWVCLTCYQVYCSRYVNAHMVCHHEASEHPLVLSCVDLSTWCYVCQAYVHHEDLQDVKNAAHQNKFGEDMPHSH
Method in brief: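 SM1 cells pretreated with 5 µM compound, then IL-6 overnight. Lysed in RIPA buffer with protease and phosphatase inhibitors, sonicated, protein quantified by BCA. Immunoblot for PD-L1 and STAT3 Y705 phosphorylation.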

Mus musculus [2] = test: Antitumor activity against mouse SM1 cells implanted in flank of immunocompetent C57BL/6 mouse assessed as reduction in tumor growth at 25 mg/kg, ip administered 1 week post-implantation measured for 18 days; assay type: functional, organism-based
Method in brief: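 SM1 cells passaged in vivo mouse to mouse at least five times; 1.0 × 10^6 cells in 100 µL PBS injected subcutaneously into female C57BL/6 mice 4-6 weeks old, 10 per group. Treatment ip 25 mg/kg or 100 µL PBS vehicle, five days a week until control tumors reached maximum size. Tumor volume from calipers as L × W2/2.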

T-24 = test: Induction of cell death in human T24 cells at 0.1 to 25 uM; assay type: cell-based; conditions: t-24, 25 µM
Mus musculus [3] = test: Antitumor immunity against mouse SM1 cells implanted in flank of immunocompetent C57BL/6 mouse assessed as infiltration of intratumoral CD8+ cells at 25 mg/kg, ip administered 1 week post-implantation by flow cytometry; assay type: functional, organism-based
[4] = Effect on cell viability in mouse SM1 cells up to 10 uM by ApoTox-Glo triplex assay; assay type: cell-based
Method in brief: (§1)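 SM1 cells treated with HDAC inhibitors, with pan-HDACi and assay controls on every plate. ApoTox-Glo triplex readout: viability fluorescence 400Ex/505Em, cytotoxicity fluorescence 485Ex/520Em, then caspase 3/7 reagent read by luminescence for apoptosis.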

[5] = Half life in mouse liver microsomes in presence of NADPH; assay type: ADME, Microsome
Method in brief: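 Liver microsomal stability in mouse and human microsomes with NADPH; half-life in minutes.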

[6] = Cytotoxicity against mouse SM1 cells at 0.1 to 25 uM by ApoTox-Glo triplex assay; assay type: cell-based; method in brief: as §1
[7] = Mutagenicity in Salmonella typhimurium TA1537 assessed as induction of >= 3 fold increase in revertant colonies at 1.5 to 1000 ug/well in presence of S9 fraction by Ames test; assay type: toxicity, subcellular; conditions: salmonella enterica subsp. enterica serovar typhimurium
Method in brief: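 Ames test with S. typhimurium TA98 and TA1537, with and without S9 mix. A positive call required a ≥ 2-fold (TA98) or ≥ 3-fold (TA1537) rise in mean revertant colonies over the concurrent negative/solvent control.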

[8] = target: T1, Protein deacetylase HDAC6 (Mus musculus); test: Inhibition of HDAC6 in mouse SM1 cells assessed as effect on acetylated histone H3 level at 5 uM after 24 hrs by Western blot analysis; assay type: cell-based
Mus musculus [9] = test: Antitumor immunity against mouse SM1 cells implanted in flank of immunocompetent C57BL/6 mouse assessed as increase in antitumor M1 macrophages at 25 mg/kg, ip administered 1 week post-implantation by flow cytometry; assay type: functional, organism-based
5637 = test: Induction of cell death in human 5637 cells at 0.1 to 25 uM; assay type: cell-based; conditions: human, 5637, 25 µM

- inhibition [1]: Active
- half-life [5]: 37 min
- inhibition [8]: inactive
SMILES: O=C(NCCc1cc(C(=O)NO)no1)c1ccc(Cl)c(Cl)c1
- inhibition (Mus musculus [2]): Active
- Activity (T-24): Non-Toxic
- Activity (Mus musculus [3]): Active
- Activity [4]: Non-Toxic
- Activity [6]: Non-Toxic
- Activity [7]: Non-Toxic
- Activity (Mus musculus [9]): Active
- Activity 5637: Non-Toxic
